From ChEMBL document CHEMBL4028863, “Exploring Heme and Hemoglobin Binding Regions of Plasmodium Heme Detoxification Protein for New Antimalarial Discovery” (J Med Chem, 2017) come the findings set out here.

Active and inactive are the calls of the source. No cut-off for these calls is given here.

The inhibition is the change of the read-out against control, counted positive when it falls. Broadly, the Kd is a measure of binding affinity in units of concentration. A word on the IC50: it is the concentration that gives 50% inhibition.

The nature of data set [1]: Inhibition of wild type Plasmodium falciparum HDP binding to hemoglobin at 0.5 to 100 uM preincubated for 30 min followed by HDP addition measured after 1 hr by ELISA. In short, it runs like this: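 ELISA competition: 400 ng hemoglobin preincubated with varying peptide concentrations for 30 min at 37 °C, then added to wells coated overnight at 4 °C with 200 ng recombinant PfHDP and blocked with 3% BSA. Detection with anti-Hb (1:500), then HRP anti-rabbit (1:5000) for 1 h, OPD substrate, absorbance 490 nm. Control peptide included.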
In general terms: ELISA stands for enzyme-linked immunosorbent assay.

In data set [2] the test system is Plasmodium falciparum. The experiment in a line: Antiparasitic activity against late ring stage Plasmodium falciparum 3D7 infected in RBC at 50 to 100 uM after 60 hrs by ethidium bromide staining based flow cytometric analysis. Type of data set: functional. The essentials:
(§1)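 P. falciparum 3D7 cultures synchronized with 5% sorbitol; assay set at late ring stage, 2% hematocrit, 1% parasitemia. Compounds added at 50 and 100 μM (screen) or 5−100 μM (dose series). Parasitemia read by flow cytometry after 60 h (methods: 48 h into next cycle): ethidium bromide 10 μg/mL, 20 min, 37 °C; FL2-positive fraction of 100000 cells, uninfected RBCs as control. Triplicates.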
A general note: In flow cytometry, cells or beads pass a laser one at a time.

Data set [3] can be described thus: Stability of the compound under freezing condition. Type of data set: physicochemical.
Data set [4] concerns Plasmodium falciparum. The experiment in a line: Growth inhibition of late ring stage Plasmodium falciparum 3D7 infected in RBC after 60 hrs by e thidium bromidestaining based flow cytometric analysis. Type of data set: functional. The essentials:
as §1

Data set [5] deals with Plasmodium falciparum. The experiment in a line: Antiplasmodial activity against late trophozoite stage of Plasmodium falciparum 3D7 infected in RBC assessed as gross deformaties in food vacuole at 50 to 100 uM after 12 hrs by giemsa staining based microscopic analysis. Type of data set: functional. The essentials:
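Sorbitol-synchronized 3D7 late-ring cultures at 2% hematocrit and 1% parasitemia were given peptide at 50−100 μM. After 12 h, at the late trophozoite stage, Giemsa-stained smears were examined by microscopy for food vacuole morphology.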

For data set [6], the system named is Heme. The experiment in a line: Binding affinity to heme (unknown origin) assessed as reduction in heme to hemozoin conversion by Plasmodium falciparum HDP at 100 uM relative to control. The arrangement: scale not given: the % may be the effect or the level left. The essentials: (§2)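 Heme-to-hemozoin conversion: heme (10 mM DMSO stock) at 300 μM with 0.5 μM recombinant PfHDP in 500 mM sodium acetate pH 5.2, 4 h at 37 °C. Stopped with SDS. Pellet washed in 2.5% SDS and in 50 mM bicarbonate pH 9.1 to strip free heme. Hemozoin dissolved in 0.1N NaOH/2.5% SDS, read at 405 nm. Triplicates.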

Data set [7] deals with Heme. The experiment in a line: Binding affinity to heme (unknown origin) at 20 uM by SORET assay. In short, it runs like this:
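Soret titration: 20 μM peptide in 100 mM sodium acetate pH 5.2; heme added in 3 μM increments. Spectrum recorded after each addition; change in absorbance at 400 nm plotted against heme concentration. Alanine-substituted peptide served as control.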

Data set [8] has as its system Heme. The experiment in a line: Binding affinity to heme (unknown origin) assessed as reduction in heme to hemozoin conversion by Plasmodium falciparum HDP. In short, it runs like this: as §2
The target in data set [9] is T1, Heme ligase (Plasmodium falciparum (isolate 3D7)) (UniProt Q8IL04).
T1 sequence (whole entry): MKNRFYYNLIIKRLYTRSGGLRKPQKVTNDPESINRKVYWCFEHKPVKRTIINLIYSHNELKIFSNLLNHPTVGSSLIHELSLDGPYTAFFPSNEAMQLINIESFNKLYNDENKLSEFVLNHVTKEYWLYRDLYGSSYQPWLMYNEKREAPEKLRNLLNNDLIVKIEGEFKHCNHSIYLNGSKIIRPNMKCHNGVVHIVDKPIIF

Data set [10] has as its target T1, Heme ligase (Plasmodium falciparum (isolate 3D7)). To be noted: Plasmodium falciparum 3D7; 50 uM.
A further data set concerns the target T2, Heme ligase (Plasmodium falciparum (isolate 3D7), UniProt Q8IL04).
T2 sequence (Q8IL04 whole entry): T1 sequence (whole entry)
The experiment in a line: Binding affinity to Plasmodium falciparum 3D7 HDP assessed as equilibrium dissociation constant by SPR assay. In short, it runs like this: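 Recombinant Pf HDP immobilised (>9500 RU) on a CM5 chip from 10 mM sodium acetate pH 4.0, then ethanolamine-blocked. Ligand was diluted from a 10 mM DMSO stock to 200 μM (2% DMSO), and a concentration series was made in PBS pH 7.4 running buffer with 2% DMSO and 0.05% P20. Eight-point DMSO solvent correction, glycine pH 2.5 regeneration, 25 °C, kinetic fit.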

Regarding H-LHRKNFLELGNENIDKL-OH, the inhibition entry in [1] was “inactive”.
Take `O=C(c1cccs1)c1nn(-c2ccccc2)c2nc(=O)cc(-c3ccccc3)n12`: the result with Plasmodium falciparum [2] was Active. The Stability result in [3] is on record as “Unstable”. The “growth inhibition (GI)” value in the data set on Plasmodium falciparum [4] was “Dose-dependent effect”.
Regarding `COc1ccc(Oc2ccc(C(F)(F)F)cc2NS(=O)(=O)c2cccc3nonc23)cc1`, the result in the data set with Plasmodium falciparum [2] was Active.
As for H-LRNLLNNDLIVKIEGEFKH-OH, in the data set on Plasmodium falciparum [5], the outcome was Active. Besides, the inhibition entry in data set [1] is “Active”.
`N#Cc1cc(Cc2ccc3c(ccc4ccccc43)c2C#N)cc2c1ccc1ccccc12`: the result with Plasmodium falciparum [2] was Active.
In the case of `O=[N+]([O-])c1ccc(N/N=C2/C(=C/c3cccc4ccccc34)CCc3ccccc32)c([N+](=O)[O-])c1`, the outcome in the data set on Plasmodium falciparum [2] was Active. Further, the Stability result in data set [3] is “Unstable”. Besides, the “growth inhibition (GI)” value with Plasmodium falciparum [4] is “Dose-dependent effect”.
As to H-GEFKHCNHSIYLNG-OH, the Activity was above 75% with Heme [6] and “Dose-dependent effect” in the data set with Heme [8]. Moreover, in the data set on Heme [7], the result was Active.
`Cc1ccc(Oc2ncccc2NC(=O)c2ccc3c(c2)OCCCO3)c2c1CCC2`: the outcome in the data set on Plasmodium falciparum [2] was Active. In addition, the Stability result in [3] is given as “Unstable”. In addition, the “growth inhibition (GI)” value in the data set on Plasmodium falciparum [4] was “Dose-dependent effect”.
As for `Cc1ccc(-n2nnnc2SCc2nc(-c3cccc([N+](=O)[O-])c3)no2)c(C)c1`, in the data set on Plasmodium falciparum [2], the result was Active. Besides, the Stability result in data set [3] is on record as “Unstable”. The “growth inhibition (GI)” value in the data set on Plasmodium falciparum [4] was “Dose-dependent effect”.
Consider `NS(=O)(=O)c1cccc(-c2ccc(C3Nc4ccccc4-c4nc5ccccc5n43)o2)c1` (centres undefined), for which the result in the data set on Plasmodium falciparum [2] was Active.
On to H-GEFKAAAASIYLNG-OH, for which the outcome in the data set on Heme [7] was Active.
H-MKCHNGVVHIVD-OH: the Activity in the data set on Heme [6] is above 75%; with Heme [8], “Dose-dependent effect”. Moreover, in the data set on Heme [7], the result was Active.
As for `O=C(CCn1c(=O)oc2ccccc21)Nc1cc(C(F)(F)F)cc(C(F)(F)F)c1`, the result in the data set with Plasmodium falciparum [2] was Active.
Take `C(=C1/c2ccccc2-c2c1ccc1ccccc21)/c1cc2c3c(cccc3c1)-c1ccccc1-2`: the outcome with Plasmodium falciparum [2] was Active.
The compound `FC(F)(F)c1cccc(N2CCN(C3=Cc4ccccc4CC3)CC2)c1` registered a Ka in data set [9] of 3.37 ×10⁵ /M. In addition, in data set [10], the inhibition was found to be 31%. In addition, the Kd on Heme ligase is 2.96 µM. Moreover, the outcome in the data set with Plasmodium falciparum [2] was Active. Besides, in [3], the Stability result is “Stable”. Also, the “growth inhibition (GI)” value with Plasmodium falciparum [4] was “Dose-dependent effect”. 59.6 µM corresponded to half-maximal inhibition in the data set on Plasmodium falciparum [4] (3D7, 60 h) (IC50).
In the case of `O=C(NNC(=O)C1c2ccccc2Oc2ccccc21)c1cccc(C(F)(F)F)c1`, the result with Plasmodium falciparum [2] was Active. Also, in data set [3], the Stability entry is “Unstable”. The “growth inhibition (GI)” value in the data set with Plasmodium falciparum [4] is “Dose-dependent effect”.
`Cc1cc(=O)oc2cc(NS(=O)(=O)c3cccc4nonc34)ccc12`: the outcome in the data set with Plasmodium falciparum [2] was Active.
On to `O=c1oc2ccccc2c2c1C(c1cccc([N+](=O)[O-])c1)c1c(c3ccccc3oc1=O)O2`, for which the outcome with Plasmodium falciparum [2] was Active.
